Experimental data from PubChem BioAssay.
Activity calls are given as the source filed them.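 Rule for the calls, unless noted: active = viability at or under a set limit in both replicates, limit being median viability minus 3 SD (cut at about 48% in these data, passing the limit was not always enough); inconclusive = at or under the limit in just one replicate; inactive = at or above the limit in both replicates.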

Key:
[1] = Her2 expression decrease, cell viability multiplex – SKBR3 breast tumor cells, AlphaScreen, ATP viability, primary screen (AID 461;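 active = Her2 level under about 52% in both replicate screens, with viability over 70% of control, limit read from the data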;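 for Her2 level: lower value means less Her2 protein in the cells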;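 for viability: percent of carrier control wells set as 100% viability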); settings: SKBR3 Her2 protein level, 18-24 h, measured here: SKBR3 viability, ATP luminescence, at 10 µM
[2] = target: Receptor tyrosine-protein kinase erbB-2 (Homo sapiens) (UniProt P04626); experiment: as above; settings: 18-24 h, at 10 µM, stronger effect = lower value
Chain of Receptor tyrosine-protein kinase erbB-2 (Homo sapiens) (P04626 whole entry, looked up): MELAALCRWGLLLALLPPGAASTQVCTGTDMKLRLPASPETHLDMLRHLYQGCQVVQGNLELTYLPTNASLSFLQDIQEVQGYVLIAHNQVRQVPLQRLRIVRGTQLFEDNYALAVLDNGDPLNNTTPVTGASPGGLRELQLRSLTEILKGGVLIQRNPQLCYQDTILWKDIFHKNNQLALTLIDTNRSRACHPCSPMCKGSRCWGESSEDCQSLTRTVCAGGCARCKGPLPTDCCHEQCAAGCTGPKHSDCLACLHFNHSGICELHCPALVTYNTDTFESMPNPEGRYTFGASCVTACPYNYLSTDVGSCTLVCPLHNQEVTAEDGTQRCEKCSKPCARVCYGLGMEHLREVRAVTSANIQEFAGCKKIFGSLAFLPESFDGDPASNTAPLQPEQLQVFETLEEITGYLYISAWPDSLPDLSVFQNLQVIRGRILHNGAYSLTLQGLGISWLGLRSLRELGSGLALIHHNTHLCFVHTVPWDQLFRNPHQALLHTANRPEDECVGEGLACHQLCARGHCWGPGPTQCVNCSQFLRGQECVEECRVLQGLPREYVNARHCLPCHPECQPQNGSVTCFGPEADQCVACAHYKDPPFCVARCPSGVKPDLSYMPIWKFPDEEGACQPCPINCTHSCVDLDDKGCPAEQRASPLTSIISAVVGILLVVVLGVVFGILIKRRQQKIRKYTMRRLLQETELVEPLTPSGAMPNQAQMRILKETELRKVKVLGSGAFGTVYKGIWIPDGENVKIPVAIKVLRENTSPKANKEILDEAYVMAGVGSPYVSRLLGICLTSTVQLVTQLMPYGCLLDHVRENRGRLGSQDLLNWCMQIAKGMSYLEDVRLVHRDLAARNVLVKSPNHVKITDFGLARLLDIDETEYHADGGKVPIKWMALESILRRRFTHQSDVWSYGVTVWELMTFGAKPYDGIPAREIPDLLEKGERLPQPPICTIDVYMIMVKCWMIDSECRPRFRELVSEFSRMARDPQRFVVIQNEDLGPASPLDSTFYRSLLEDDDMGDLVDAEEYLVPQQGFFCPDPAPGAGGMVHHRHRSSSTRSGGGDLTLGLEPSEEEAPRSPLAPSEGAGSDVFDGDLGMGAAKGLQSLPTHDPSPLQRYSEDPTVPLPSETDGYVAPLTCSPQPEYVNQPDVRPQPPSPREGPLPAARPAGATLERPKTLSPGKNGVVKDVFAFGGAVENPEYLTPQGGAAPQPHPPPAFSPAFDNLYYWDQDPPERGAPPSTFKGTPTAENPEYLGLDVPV

[3] = reduced viability of SK-BR-3 breast cancer cells – cell-based, 24 h, human, pilot screen (AID 572;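 active = viability at or below 10% of carrier control in both of two separate runs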;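 note: compound exposure lasted between 18 and 24 h rather than exactly 24 h; 100% = carrier-treated control wells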); settings: SK-BR-3 viability, CellTiter-Glo luminescence, at 10 µM, stronger effect = lower value
[4] = HUVEC growth inhibition – cell-based, human, primary screen (AID 575;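 active = viability at or below 30% in both replicate assays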;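 note: 100% = median of untreated cell wells with 0.1% DMSO on each plate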); settings: HUVEC proliferation, CellTiter-Glo luminescence, 72 h; at 10 µM; stronger effect = lower value
In short: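 system = HUVEC primary cells | amount = 1250 cells/well | buffer or medium = supplemented EBM, 2% fetal bovine serum | dosing = single-point 10 µM, DMSO 0.1% final | times = 72 h compound incubation | detection = CTG luminescence | read-out = % viability relative to median vehicle-well signal on each plate | control set = vehicle and MePR control wells | format = collagen-coated 384-well format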

[5] = H69AR cell proliferation blockers – human, duplicate replicates, primary screen (AID 580); settings: H69AR lung tumor cells viability, ATP luminescence, 72 h; at 10 µM; stronger effect = lower value;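 note: 100% = mean luminescence of untreated wells and 0% = no signal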
[6] = MRP1 drug-resistance reversers in H69AR cells – cell-based, doxorubicin co-treatment, pilot screen (AID 601;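 active = viability loss from added drug above about 55%, and viability with drug at most 40%, in both replicates, limit read from the data, passing the limit was not always enough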); settings: CellTiter-Glo, 72 h, at 10 µM; for differential viability (reversal): stronger effect = higher value
[7] = yeast transport mutant growth inhibition pilot in 384-well plates, post-Golgi transport modulator project (AID 636; in the data active = inhibition above about 31%); settings: absorbance 615 nm, about 18 h, stronger effect = higher value
[8] = growth suppression of yeast trafficking mutant, preliminary HTS, modulators of trafficking downstream of Golgi apparatus project, 1536-format plate, OD 615 nm (AID 637; in the data active = inhibition above about 30%); settings: yeast transport mutant growth, absorbance 615 nm, 18 h; stronger effect = higher value
[9] = H69AR cells + 2 uM doxorubicin, measured here: viability with 2 uM doxorubicin, stronger effect = lower value
[10] = H69AR cells, compound alone cytotoxicity

Row | SMILES | viability [1] [%] | Her2 level [2] | viability [3] | viability [4] | viability [5] | differential viability (reversal) ([6]; H69AR cells + 2 uM doxorubicin) | viability [6, 9] [%] | viability [6, 10] [%] | inhibition [7] | inhibition [8]
1 | O=C(COC(=O)Cc1cccc(C(F)(F)F)c1)NCC1CCCO1 (stereo not given) | 94 | 98.5% (inactive) | 94% (inactive) | 96.5% (inactive) | 96.4% (inactive) | 22.8% (inactive) | 73.5 | 96.4 | -5.13% (inactive) | -4.36% (inactive)
2 | Fc1ccc(-c2cnc[nH]2)cc1 | 98.5 | 99.5% (inactive) | 98.5% (inactive) | 80.8% (inactive) | 96.7% (inactive) | 6.2% (inactive) | 90.4 | 96.7 | 1.32% (inactive) | -8.55% (inactive)
3 | CC(=O)c1c(C)[nH]c(C(=O)OCc2nnc(-c3ccccc3)o2)c1C | 92 | 96.5% (inactive) | 92% (inactive) | 70.4% (inactive) | 72.6% (inactive) | -5.71% (inactive) | 78.3 | 72.6 | 0% (inactive) | 26.7% (inactive)
4 | CCOC(=O)CSc1nc2ccccc2c(=O)n1NC(=O)c1ccccc1 | 120 | 78% (inactive) | 120% (inactive) | 86.6% (inactive) | 87.4% (inactive) | 7% (inactive) | 80.4 | 87.4 | -3.29% (inactive) | -1.75% (inactive)
5 | Cc1n[nH]c(C)c1S(=O)(=O)Nc1ccc2c(c1)OCCO2 | 93 | 98.5% (inactive) | 93% (inactive) | 104% (inactive) | 104% (inactive) | 14.9% (inactive) | 89.3 | 104 | -3.42% (inactive) | -4.29% (inactive)
6 | O=C(Nc1ccc2c(c1)OCO2)C(c1ccccc1)N1CCC2(CC1)OCCO2 (stereo not given) | 96.5 | 101% (inactive) | 96.5% (inactive) | 82.6% (inactive) | 96.3% (inactive) | 7.72% (inactive) | 88.6 | 96.3 | -3.78% (inactive) | 14.9% (inactive)
7 | CCOC(=O)CN1CC23C=CC(O2)C(C(=O)NCc2ccc(F)cc2)C3C1=O (stereo not given) | 88 | 93.5% (inactive) | 88% (inactive) | 102% (inactive) | 98.9% (inactive) | 12.5% (inactive) | 86.4 | 98.9 | -0.38% (inactive) | -0.17% (inactive)
8 | Cc1nn(-c2ccccc2)c2c1C(=O)NC(=O)C(C)(C)C2 | 96.5 | 88.5% (inactive) | 96.5% (inactive) | 105% (inactive) | 97.3% (inactive) | 16.2% (inactive) | 81.1 | 97.3 | -4.08% (inactive) | -1.27% (inactive)
9 | O=C(CSc1nnnn1C1CCCC1)N1CCN(C(=O)c2ccco2)CC1 | 82 | 89.5% (inactive) | 82% (inactive) | 105% (inactive) | 105% (inactive) | 1.94% (inactive) | 103 | 105 | -3.11% (inactive) | 4.59% (inactive)
10 | Cc1nc(N2CCN(c3ncccn3)CC2)c2oc3ccccc3c2n1 | 85 | 106% (inactive) | 85% (inactive) | 83.9% (inactive) | 99.4% (inactive) | -11.8% (inactive) | 111 | 99.4 | -5.47% (inactive) | -2.06% (inactive)
11 | COc1ccc(-c2cc(N3CCCC3)n3ncnc3n2)cc1 | 86 | 94.5% (inactive) | 86% (inactive) | 78.7% (inactive) | 87.2% (inactive) | 11.9% (inactive) | 75.2 | 87.2 | -5.27% (inactive) | -2.46% (inactive)
12 | CCS(=O)(=O)N1CCC(C(=O)NC2CCCCC2)CC1 | 113 | 99% (inactive) | 113% (inactive) | 92.7% (inactive) | 97.4% (inactive) | 11.3% (inactive) | 86.1 | 97.4 | 1.84% (inactive) | 3.28% (inactive)
13 | CCOC(=O)Cc1csc(NC(=O)CSc2nnc(C(C)C)n2CC)n1 | 126 | 86% (inactive) | 126% (inactive) | 88% (inactive) | 89.8% (inactive) | 1.63% (inactive) | 88.2 | 89.8 | -6.13% (inactive) | 1.59% (inactive)
14 | COc1ccc(CCNC(=O)c2cc(C(C)C)on2)cc1OC | 95.5 | 101% (inactive) | 95.5% (inactive) | 96.6% (inactive) | 93.2% (inactive) | 9.6% (inactive) | 83.6 | 93.2 | 0.51% (inactive) | -0.67% (inactive)
15 | O=C(NCc1ccc2c(c1)OCO2)c1ccc(NS(=O)(=O)c2ccc3c(c2)OCCO3)cc1 | 102 | 84.5% (inactive) | 102% (inactive) | 85.2% (inactive) | 106% (inactive) | 15.4% (inactive) | 90.9 | 106 | -8.11% (inactive) | -3.65% (inactive)
16 | FC(F)(F)C(F)(F)C(F)(F)c1nnc2ccc(N3CCOCC3)nn12 | 97.5 | 118% (inactive) | 97.5% (inactive) | 84.8% (inactive) | 83.7% (inactive) | -0.265% (inactive) | 83.9 | 83.7 | 4.21% (inactive) | 7.94% (inactive)
17 | CCCCC(=NCCO)C1=C(O)C(C(=O)OC)C(C)(C)CC1=O (stereo not given) | 90.5 | 93% (inactive) | 90.5% (inactive) | 99.7% (inactive) | 89.5% (inactive) | -0.975% (inactive) | 90.5 | 89.5 | -3.68% (inactive) | -3.81% (inactive)
18 | O=C(CNS(=O)(=O)c1ccccc1)NCc1ccccn1 | 84 | 76.5% (inactive) | 84% (inactive) | 96.2% (inactive) | 102% (inactive) | 8.75% (inactive) | 93.2 | 102 | -2.27% (inactive) | 1.45% (inactive)
19 | O=c1oc2ccccc2c(N2CCCCC2)c1CN1CCCCC1 | 86 | 99% (inactive) | 86% (inactive) | 86.2% (inactive) | 82.5% (inactive) | -0.775% (inactive) | 83.3 | 82.5 | -1.05% (inactive) | -4.03% (inactive)
20 | CN(C)CC(=O)N1c2ccccc2CCc2ccc(NC(=O)c3ccc(N)cc3)cc21 | 103 | 102% (inactive) | 103% (inactive) | 82.1% (inactive) | 83.8% (inactive) | -4.88% (inactive) | 88.7 | 83.8 | -5.79% (inactive) | 4.26% (inactive)
21 | Cc1cnc(C(=O)Nc2ccc(N3CCN(C(=O)OC(C)(C)C)CC3)cc2)cn1 | 109 | 106% (inactive) | 109% (inactive) | 100% (inactive) | 115% (inactive) | 15.1% (inactive) | 99.9 | 115 | -5.84% (inactive) | -6.51% (inactive)
22 | COc1ccc(CCNC(=O)CN(c2ccccc2OC)S(C)(=O)=O)cc1 | 112 | 99.5% (inactive) | 112% (inactive) | 93.5% (inactive) | 99.9% (inactive) | 15.6% (inactive) | 84.3 | 99.9 | -2.08% (inactive) | -1.48% (inactive)
23 | CCOc1ccc2c(O)csc2c1 | 90.5 | 116% (inactive) | 90.5% (inactive) | 96.2% (inactive) | 95.9% (inactive) | 2.28% (inactive) | 93.7 | 95.9 | 0.13% (inactive) | 2.17% (inactive)
24 | CCN(CC)C(=O)c1sc2nc(-c3cccs3)cc(-c3cccs3)c2c1N | 102 | 88.5% (inactive) | 102% (inactive) | 76.2% (inactive) | 71.8% (inactive) | -12.7% (inactive) | 84.5 | 71.8 | -4.67% (inactive) | 21% (inactive)
25 | CC(C)C(c1nnnn1C1CCCC1)N1CCN(C(=O)c2ccco2)CC1 (stereo not given) | 114 | 96% (inactive) | 114% (inactive) | 82.1% (inactive) | 88.8% (inactive) | 15.8% (inactive) | 72.9 | 88.8 | -1.82% (inactive) | -11.8% (inactive)
26 | CS(=O)(=O)NCc1nnc(SCC(=O)NC2CCCCC2)n1-c1ccc(F)cc1 | 98.5 | 100% (inactive) | 98.5% (inactive) | 102% (inactive) | 97.6% (inactive) | 9.24% (inactive) | 88.4 | 97.6 | -6.18% (inactive) | 12.3% (inactive)
27 | CCOC(=O)NC(=O)CSc1nnnn1-c1ccc(Cl)cc1 | 86.5 | 94% (inactive) | 86.5% (inactive) | 104% (inactive) | 106% (inactive) | 20.4% (inactive) | 85.7 | 106 | -5.2% (inactive) | 0.48% (inactive)
28 | COc1ccc(S(=O)(=O)NC2CCCCC2)c(C)c1C | 104 | 91% (inactive) | 104% (inactive) | 90% (inactive) | 96.3% (inactive) | 8.58% (inactive) | 87.7 | 96.3 | -2.89% (inactive) | -2.9% (inactive)
29 | Cc1cc(C)c2oc(=O)cc(CN3CCOCC3)c2c1 | 102 | 97% (inactive) | 102% (inactive) | 87.3% (inactive) | 91.4% (inactive) | 3.58% (inactive) | 87.9 | 91.4 | -6.93% (inactive) | 2.26% (inactive)
